Values after ≈ are worked out from the molar mass of the structure shown. Active and inactive are the calls of the source.
How the values were obtained:
[1] = test system: Priestia megaterium; experiment: Antibacterial activity against Bacillus megaterium at 50 ug/disk by agar diffusion assay; assay type: functional, organism-based
[2] = test system: Microbotryum violaceum; experiment: Antifungal activity against Microbotryum violaceum at 50 ug/disk by agar diffusion assay; assay type: functional, organism-based
[3] = test system: Mycotypha microspora; experiment: Antifungal activity against Mycotypha microspora at 50 ug/disk by agar diffusion assay; assay type: functional, organism-based
[4] = test system: Escherichia coli; experiment: Antibacterial activity against Escherichia coli at 50 ug/disk by agar diffusion assay; assay type: functional, organism-based
[5] = test system: Aspergillus pseudoglaucus; experiment: Antifungal activity against Eurotium repens at 50 ug/disk by agar diffusion assay; assay type: functional, organism-based
[6] = test system: [Chlorella] fusca; experiment: Antialgal activity against 'Chlorella' fusca at 50 ug/disk by agar diffusion assay; assay type: functional, organism-based; conditions: Scenedesmus fuscus
[7] = test system: MCF7; experiment: Cytotoxicity against human MCF7 cells at 10 ug/ml; assay type: functional, cell-based
Summary of the method: (§1)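 Human tumour lines were HM02 (gastric adenocarcinoma), HepG2 (hepatocellular carcinoma) and MCF7 (breast adenocarcinoma), run following NCI standards. Read-outs were total growth inhibition (TGI) and LC50, defined as a 50% reduction of the initial cell number, in µg/mL. Single-level testing was done at 10 µg/mL.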

[8] = test system: HepG2; experiment: Cytotoxicity against human HepG2 cells at 10 ug/ml; assay type: functional, cell-based; summary of the method: as §1
[9] = test system: HM02; experiment: Cytotoxicity against human HM02 cells at 10 ug/ml; assay type: functional, cell-based; summary of the method: as §1
[10] = test system: P388; experiment: Cytotoxicity against mouse P388 cells; assay type: functional; conditions: read-out: ED50 (the source's name)
[11] = Cytotoxicity against human HM02 cells; assay type: functional; summary of the method: as §1
[12] = test system: HepG2; experiment: Cytotoxicity against human HepG2 cells; assay type: functional; summary of the method: as §1
[13] = test system: Artemia; experiment: Toxicity in brine shrimp; assay type: organism-based; conditions: in vivo
[14] = test system: MCF7; experiment: Cytotoxicity against human MCF7 cells; assay type: functional; summary of the method: as §1
[15] = read-out: LC50 (the source's name)

Compound	Activity [1]	Activity [2]	Activity [3]	Activity [4]	Activity [5]	Activity [6]	Activity [7]	Activity [8]	Activity [9]	EC50 [10] [µg/mL]	GI50 [11] [µg/mL]	TGI [11] [µg/mL]	CC50 [11, 15] [µg/mL]	GI50 [12] [µg/mL]	TGI [12] [µg/mL]	CC50 [12, 15] [µg/mL]	Activity [13]	GI50 [14] [µg/mL]	TGI [14] [µg/mL]	CC50 [14, 15] [µg/mL]
C=C(C(=O)O)C(CCCCC(C)O)C(=O)OC (centres undefined)	inactive	inactive	inactive	inactive	inactive	inactive	–	–	–	–	–	–	–	–	–	–	–	–	–	–
C=C[C@@]1(C)C=C2C(=O)C(O)=C3[C@](C)(C(=O)O)CC[C@@H]4C[C@]34[C@]2(O)C(=O)C1	inactive	inactive	inactive	inactive	inactive	inactive	inactive	inactive	inactive	–	–	–	–	–	–	–	–	–	–	–
O=C1C(CO)=C[C@H](O)[C@H]2O[C@@H]12	inactive	inactive	inactive	inactive	inactive	inactive	–	–	–	0.2 (≈ 1.28 µM)	0.7 (≈ 4.48 µM)	1 (≈ 6.4 µM)	> 10	0.75 (≈ 4.8 µM)	4.6 (≈ 29.5 µM)	> 10	Toxic	0.8 (≈ 5.12 µM)	1.5 (≈ 9.61 µM)	3.6 (≈ 23.1 µM)
C=C(C(=O)O)C(CCCCCC)C(=O)O (centres undefined)	inactive	inactive	inactive	inactive	inactive	inactive	–	–	–	–	–	–	–	–	–	–	–	–	–	–
C[C@@H]1C=C[C@@H]2C[C@H](CO)CC[C@H]2[C@@H]1C(=O)O	inactive	inactive	inactive	inactive	inactive	inactive	–	–	–	–	–	–	–	–	–	–	–	–	–	–

From ChEMBL document CHEMBL1148154, “New secondary metabolites from the marine endophytic fungus Apiospora montagnei” (J Nat Prod, 2004)
